Activity calls are given as the source filed them.
Assays:
[1] = target: Mitogen-activated protein kinase; ERK1/ERK2 (Homo sapiens) (UniProt P27361+P28482); assay: Inhibition of ERK1/2 phosphorylation at Thr202/Tyr204 in human HeLa cells at 1 uM after 3 hrs by Western blotting analysis; type: cell-based
Outline: (§1)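 HeLa cells in RPMI 1640 with 10% FBS, treated 3 h at 1 μM. Lysates centrifuged 15,000 × g 15 min; 80 μg protein per lane by SDS-PAGE, nitrocellulose transfer, phospho-specific and total primary antibodies, peroxidase anti-rabbit secondary, ECL chemiluminescence.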

[2] = Cytotoxicity against human breast cancer cells after 48 hrs; type: functional; details: Cancer cell lines
Outline: (§2)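 NCI 60-cell panel subpanel lines; compounds first screened at a single 10−5 M, then those passing threshold tested in five-concentration assay over 10−9 to 10−4 M (some to 10−3 M), 48 h exposure. Growth relative to untreated control measured as cell protein; GI50, TGI and LC50 derived; some values are means of two experiments.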

NSCLC = assay: Cytotoxicity against human NSCLC cells after 48 hrs; type: functional; outline: as §2
[3] = target: Serine/threonine-protein kinase mTOR (Homo sapiens) (UniProt P42345); assay: Inhibition of mTOR phosphorylation at ser2448 in human HeLa cells at 1 uM after 3 hrs by Western blotting analysis; type: cell-based; outline: as §1
[4] = Cytotoxicity against human COLON cells after 48 hrs; type: functional; outline: as §2
HT-29 [5] = assay: Induction of apoptosis in human HT-29 cells at 100 nM after 24 hrs by trypan blue exclusion assay; type: functional, cell-based
Outline: (§3)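 HT-29 cells plated at 2×10^4 cells/cm2, treated 24 h in triplicate (DMSO 0.01%; DMSO-only controls); viable cells counted by trypan blue exclusion; mean ± s.e.m. of three determinations.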

[6] = Cytotoxicity against human ovarian cancer cells after 48 hrs; type: functional; details: Cancer cell lines; outline: as §2
[7] = target: c-Jun N-terminal kinase, JNK (Homo sapiens) (UniProt P45983+P53779+P45984); assay: Inhibition of JNK phosphorylation at Thr183/Tyr185 in human HeLa cells at 1 uM after 3 hrs by Western blotting analysis; type: cell-based; outline: as §1
[8] = Cytotoxicity against human renal cancer cells after 48 hrs; type: functional; details: Cancer cell lines; for CC50: read-out: LC50 (the source's name); outline: as §2
HT-29 [9] = assay: Cell cycle arrest in human HT-29 cells assessed as increase of cell population at G2/M phase at 100 nM after 24 hrs by flow cytometry; type: functional, cell-based
Outline: (§4)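 HT-29 cells in RPMI 1640 with 10% FBS, 2 mM L-glutamine, 37 °C, 5% CO2; treated 24 h, DMSO 0.01% in medium. Fixed in 70% ethanol at −20 °C ≥12 h, RNase A (10 μg/mL) 30 min at 37 °C, DNA stained with PI (50 μg/mL), flow cytometry; one experiment representative of three.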

HT-29 [10] = assay: Induction of apoptosis in human HT-29 cells assessed as nuclear fragmentation by propidium iodide staining method; type: functional, cell-based
Outline: (§5)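 HT-29 cells on glass coverslips (1×10^4 cells/cm2), treated 24 h; fixed in 3% paraformaldehyde, ethanol-permeabilized; nuclei stained with PI and viewed by laser scanning confocal microscopy for chromatin condensation and nuclear fragmentation; representative of three experiments.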

[11] = target: AMP-activated protein kinase, AMPK (Homo sapiens) (UniProt P54646+O43741+P54619+Q9UGJ0+Q9Y478+Q13131+Q9UGI9); assay: Inhibition of AMPK phosphorylation at Thr172 in human HeLa cells at 1 uM after 3 hrs by Western blotting analysis; type: cell-based; outline: as §1
HT-29 [12] = assay: Induction of apoptosis in human HT-29 cells assessed as chromatin condensation by propidium iodide staining method; type: functional, cell-based; outline: as §5
[13] = Cytotoxicity against human leukemia cells after 48 hrs; type: functional; details: Leukemia cell
Outline: (§6)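 NCI 60-cell panel (subpanels include leukemia and prostate). […] Percent growth relative to untreated control; some repeats averaged over two experiments.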

Bos taurus = organism: Bos taurus; assay: Displacement of [3H]colchicine from bovine brain tubulin at 5 uM after 10 mins
[14] = Cytotoxicity against human prostate cancer cells after 48 hrs; type: functional; details: Cancer cell lines; outline: as §6
[15] = Inhibition of bovine brain tubulin assembly after 20 mins; parameters: species or system Bos taurus
HT-29 [16] = assay: Induction of apoptosis in human HT-29 cells assessed as increase in caspase activity at 500 nM after 48 hrs by fluorometry; type: functional, cell-based
Outline: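 Cells exposed 48 h to 500 nM; DEVD-cleaving caspase (DEVDase) activity measured fluorometrically in cell extracts; mean ± s.e.m. of four determinations.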

HT-29 [17] = assay: Induction of cell cycle arrest in human HT-29 cells assessed as increase in p21 expression after 24 hrs by immunofluorescence confocal microscopy; type: functional, cell-based
Outline: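 On coverslips, HT-29 cells were treated 24 h, fixed with 3% paraformaldehyde, permeabilized with 70% ice-cold ethanol, stained with anti-p21 then FITC secondary (1 h, room temperature each), nuclei counterstained with PI; confocal microscopy; representative of three experiments.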

[18] = target: MAP kinase p38 (Homo sapiens) (UniProt O15264+Q15759+Q16539+P53778); assay: Inhibition of p38 phosphorylation at Thr180/Tyr182 in human HeLa cells at 1 uM after 3 hrs by Western blotting analysis; type: cell-based; outline: as §1
[19] = Cytotoxicity against human CNS cancer cells after 48 hrs; type: functional; details: Cancer cell lines; outline: as §2
[20] = Cytotoxicity against human melanoma cells after 48 hrs; type: functional; details: Melanoma cell; for CC50: read-out: LC50 (the source's name); outline: as §2
HT-29 [21] = assay: Induction of apoptosis in human HT-29 cells assessed as increase in early apoptotic cells after 24 hrs by annexin-V-FLUOS and propidium iodide staining based flow cytometry (reference value: 3.9%); type: functional
HeLa = assay: Inhibition of Akt phosphorylation at ser473 in human HeLa cells at 1 uM after 3 hrs by Western blotting analysis; type: cell-based; outline: as §1
HT-29 [22] = assay: Induction of apoptosis in human HT-29 cells assessed as increase in BAX level in mitochondria after 24 hrs by confocal laser microscopic analysis; type: functional, cell-based
Outline: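 HT-29 cells treated 24 h with 500 nM; loaded with 150 nM MitoTracker Red CM-H2XRos for 10 min at 37 °C, then fixed, permeabilized, probed with anti-Bax plus FITC secondary (1 h each, room temperature). Confocal microscopy; colocalization with mitochondria seen as orange pixels.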

HT-29 [23] = assay: Induction of apoptosis in human HT-29 cells at 500 nM after 24 hrs by trypan blue exclusion assay; type: functional, cell-based; outline: as §3
HT-29 [24] = assay: Induction of apoptosis in human HT-29 cells assessed as increase in mitochondrial ROS production by dihydroethidium staining based flow cytometry; type: functional, cell-based
Outline: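 ROS read-out: HT-29 cells treated 24 h with 500 nM, then loaded with 5 μM dihydroethidium for 30 min at 37 °C; superoxide-derived red fluorescence measured by flow cytometry with logarithmic amplification; representative of three to five experiments.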

HT-29 [25] = assay: Induction of apoptosis in human HT-29 cells assessed as loss of mitochondrial membrane potential after 24 hrs by DiOC6 staining based fluorescence assay; type: functional, cell-based
Outline: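 Following 24 h treatment at 500 nM, HT-29 cells (1×10^6/mL) were stained with 4 nM DiOC6 for 40 min at 37 °C in the dark, counterstained with PI 5 μg/mL to exclude dead cells; fluorescence by flow cytometry; representative of three to five experiments.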

HT-29 [26] = assay: Cell cycle arrest in human HT-29 cells assessed as increase of cell population at G2/M phase at 500 nM after 24 hrs by flow cytometry; type: functional, cell-based; outline: as §4

Sequence of Mitogen-activated protein kinase; ERK1/ERK2 (Homo sapiens) (P27361 whole entry, looked up): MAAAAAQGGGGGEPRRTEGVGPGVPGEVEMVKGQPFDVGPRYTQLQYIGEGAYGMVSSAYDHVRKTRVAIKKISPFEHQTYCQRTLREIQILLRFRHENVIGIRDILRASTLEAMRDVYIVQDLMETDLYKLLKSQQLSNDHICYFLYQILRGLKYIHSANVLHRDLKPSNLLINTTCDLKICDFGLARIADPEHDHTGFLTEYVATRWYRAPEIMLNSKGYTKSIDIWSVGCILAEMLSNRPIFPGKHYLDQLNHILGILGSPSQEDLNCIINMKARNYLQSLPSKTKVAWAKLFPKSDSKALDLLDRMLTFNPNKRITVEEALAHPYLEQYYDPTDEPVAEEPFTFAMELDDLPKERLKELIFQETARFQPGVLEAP
Sequence of Mitogen-activated protein kinase; ERK1/ERK2 (Homo sapiens) (P28482 whole entry, looked up): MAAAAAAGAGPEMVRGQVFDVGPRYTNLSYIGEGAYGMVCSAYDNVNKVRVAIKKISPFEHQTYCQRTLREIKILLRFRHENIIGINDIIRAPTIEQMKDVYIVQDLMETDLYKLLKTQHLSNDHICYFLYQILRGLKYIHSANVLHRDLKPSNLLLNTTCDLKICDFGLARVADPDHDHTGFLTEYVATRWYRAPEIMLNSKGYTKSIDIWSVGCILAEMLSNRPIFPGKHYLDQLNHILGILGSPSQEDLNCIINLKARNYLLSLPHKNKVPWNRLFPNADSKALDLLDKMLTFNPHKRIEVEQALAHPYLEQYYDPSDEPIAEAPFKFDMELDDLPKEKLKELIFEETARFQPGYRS

With COc1ccc2c(c1)C(=Cc1c(OC)nc3sccn13)C(=O)N2 (mixture of isomers) the inhibition [1] was “Active”, the GI50 [2] was 0.17 µM and the TGI [2] was 34.7 µM. For the same molecule, the GI50 (NSCLC) was 0.16 µM, the TGI (NSCLC) was 44.7 µM and the inhibition [3] was “inactive”. The LC50 (concentration giving 50% net cell kill) [4] was 66.1 µM, the TGI [4] was 7.59 µM and the Activity (HT-29 [5]) was “Active”. For the same molecule, the GI50 [6] was 0.1 µM, the TGI [6] was 12 µM and the inhibition [7] was “Active”. For the same molecule, the GI50 [8] was 0.14 µM, the TGI [8] was 31.6 µM and the Activity (HT-29 [9]) was “Active”. The Activity (HT-29 [10]) was “Active”, the inhibition [11] was “Active” and the Activity (HT-29 [12]) was “Active”. It also gave a GI50 [13] of 0.02 µM, an LC50 (concentration killing 50% of cells) [13] of 91.2 µM and a TGI [13] of 4.57 µM. The inhibition (Bos taurus) was 62%, the GI50 [14] was 0.05 µM and the TGI [14] was 40.7 µM. For the same molecule, the IC50 [15] was 2.9 µM, the Activity (HT-29 [16]) was “Active” and the Activity (HT-29 [17]) was “Active”. The inhibition [18] was “Active”, the GI50 [19] was 0.04 µM and the TGI [19] was 15.5 µM. The GI50 [20] was 0.04 µM, the TGI [20] was 20.9 µM and the CC50 [20] was 81.3 µM. The Activity (HT-29 [21]) was 27% and the inhibition (HeLa) was “Active”.

With Cc1cn2c(/C=C3/C(=O)Nc4c3ccc3ccccc43)c(C)nc2s1 the inhibition [1] was “inactive”, the Activity (HT-29 [22]) was “Active” and the GI50 [2] was 0.18 µM. It also gave an LC50 [2] of 50.1 µM, a TGI [2] of 5.62 µM and a GI50 (NSCLC) of 0.31 µM. The LC50 (NSCLC) was 93.3 µM, the TGI (NSCLC) was 28.2 µM and the inhibition [3] was “inactive”. For the same molecule, the GI50 [4] was 0.11 µM, the TGI [4] was 58.9 µM and the Activity (HT-29 [5]) was “Active”. For the same molecule, the GI50 [6] was 0.85 µM, the LC50 (concentration killing 50% of starting cells) [6] was 74.1 µM and the TGI [6] was 14.1 µM. For the same molecule, the inhibition [7] was “inactive”, the GI50 [8] was 0.23 µM and the TGI [8] was 12 µM. The CC50 [8] was 70.8 µM, the Activity (HT-29 [23]) was “Active” and the Activity (HT-29 [10]) was “Active”. The inhibition [11] was “inactive”, the Activity (HT-29 [12]) was “Active” and the TGI [13] was 53.7 µM. It also gave an inhibition (Bos taurus) of 49%, a GI50 [14] of 0.21 µM and a TGI [14] of 16.2 µM. The IC50 [15] was 5.3 µM, the Activity (HT-29 [16]) was “Active” and the Activity (HT-29 [17]) was “Active”. The inhibition [18] was “inactive”, the Activity (HT-29 [24]) was “Active” and the Activity (HT-29 [25]) was “Active”. For the same molecule, the GI50 [19] was 0.17 µM, the LC50 [19] was 74.1 µM and the TGI [19] was 5.37 µM. For the same molecule, the GI50 [20] was 0.14 µM, the TGI [20] was 50.1 µM and the Activity (HT-29 [26]) was “Active”. The Activity (HT-29 [21]) was 12.5% and the inhibition (HeLa) was “inactive”.

With COc1ccc2c(c1)/C(=C\c1c(-c3ccccn3)nc3sccn13)C(=O)N2 the inhibition [1] was “Active”, the GI50 [2] was 0.04 µM and the LC50 [2] was 46.8 µM. The TGI [2] was 8.32 µM, the GI50 (NSCLC) was 0.11 µM and the LC50 (NSCLC) was 39.8 µM. The TGI (NSCLC) was 6.46 µM, the inhibition [3] was “inactive” and the LC50 (concentration giving 50% net cell kill) [4] was 15.1 µM. The TGI [4] was 1.35 µM, the Activity (HT-29 [5]) was “Active” and the GI50 [6] was 0.04 µM. The LC50 (concentration killing 50% of starting cells) [6] was 17 µM, the TGI [6] was 2.19 µM and the inhibition [7] was “Active”. The GI50 [8] was 0.07 µM, the TGI [8] was 4.68 µM and the CC50 [8] was 28.8 µM. The Activity (HT-29 [9]) was “Active”, the Activity (HT-29 [10]) was “Active” and the inhibition [11] was “Active”. The Activity (HT-29 [12]) was “Active”, the GI50 [13] was 0.02 µM and the inhibition (Bos taurus) was 36%. It also gave a GI50 [14] of 0.03 µM, a TGI [14] of 3.98 µM and an IC50 [15] of 9.1 µM. For the same molecule, the Activity (HT-29 [16]) was “Active”, the Activity (HT-29 [17]) was “Active” and the inhibition [18] was “Active”. It also gave a GI50 [19] of 0.03 µM, an LC50 [19] of 34.7 µM and a TGI [19] of 2.57 µM. For the same molecule, the GI50 [20] was 0.02 µM, the TGI [20] was 6.76 µM and the CC50 [20] was 38.9 µM. For the same molecule, the Activity (HT-29 [21]) was 23% and the inhibition (HeLa) was “Active”.
